The record followed here is article PMC10173165 (Journal of Advanced Research, 2022).

Data set [1] in a line: Intravenous and oral pharmacokinetic profile. The class given is in vivo, ICR mice. To be noted: male, ICR, mouse, plasma.
Data set [2] in a line: Genotoxicity safety assessment.
The next data set has as its system NCI-N87 xenograft. Briefly: NCI-N87 tumor xenograft with IHC. The class given is in vivo, athymic nude mice. Put shortly:
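Female athymic nude mice (5 weeks old) received 5 × 10^6 NCI-N87 cells s.c. in PBS into the right flank and were randomised at 90–100 mm3 (n = 5/group). Dosing was 4 mg/kg i.v. in DMAC/Tween80/saline (5:10:85), six times at 3-day intervals. Caliper volume (L × W2)/2 was followed to day 28. Paraffin tumour sections were stained for HER2 and Ki-67 (DAB), with IHC score = intensity × fraction (0–300) over 10 fields per sample.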

The target of data set [3] is T1, (His)6-MED23_391–582 / FITC-ELF3_129–145 (Homo sapiens, UniProt Q9ULK4).
T1 sequence (Q9ULK4 391-582): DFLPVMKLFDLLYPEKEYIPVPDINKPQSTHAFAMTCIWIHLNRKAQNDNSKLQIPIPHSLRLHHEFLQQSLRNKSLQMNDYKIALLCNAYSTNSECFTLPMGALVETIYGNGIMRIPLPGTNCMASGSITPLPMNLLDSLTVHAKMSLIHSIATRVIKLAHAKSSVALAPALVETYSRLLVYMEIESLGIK
Put plainly: Fluorescence polarization assay. To be noted: negative control. The data set is classed as binding. (In fluorescence polarisation assays a small probe gives low polarisation when free and higher when bound to something large.)

A further data set deals with T2, (His)6-MED23_(391–582) (human, UniProt Q9ULK4 391-582).
T2 sequence: T1 sequence (Q9ULK4 391-582)
Put plainly: fluorescence polarisation.

For the next data set, the target named is T3, Nluc-ELF3^WT (human, UniProt P78545-1 1-371).
T3 sequence: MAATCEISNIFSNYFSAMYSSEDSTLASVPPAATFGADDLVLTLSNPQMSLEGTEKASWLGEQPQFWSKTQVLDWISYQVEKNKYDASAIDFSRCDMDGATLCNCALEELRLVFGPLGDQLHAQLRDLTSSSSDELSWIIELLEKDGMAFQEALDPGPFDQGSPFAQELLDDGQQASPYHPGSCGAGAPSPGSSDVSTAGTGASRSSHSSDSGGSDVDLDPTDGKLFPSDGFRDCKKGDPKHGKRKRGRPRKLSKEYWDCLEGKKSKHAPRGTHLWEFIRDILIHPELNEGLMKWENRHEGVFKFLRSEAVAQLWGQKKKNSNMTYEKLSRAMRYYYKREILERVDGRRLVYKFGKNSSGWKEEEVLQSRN
Put plainly: split reporter.

Where [4] appears, read: 4 mg/kg IV, compared to untreated control.

Numbering of substitutions follows the chain as printed. Names and notes keep the numbering of the source. Ends that are not written are not given here.

On to `CC(=O)N1N=C(c2cccc(O)c2)CC1c1ccc(Cl)cc1` (stereo not drawn) [Compound 15], for which the half-life (commonly the time needed for the level to fall by half in the phase considered) in data set [1] (iv) is 9.74 ± 2.76 h. Further, in data set [1] (po), the bioavailability (usually the share of a dose that reaches the circulation, judged against a reference dose that is usually intravenous) stood at 25.1% and the half-life is 10.9 ± 11 h. Further, the Genotoxicity result in data set [2] is “no association of genotoxicity”. Further, the Tumor growth entry in the data set on NCI-N87 xenograft (4 mg/kg IV every 3 days) is “significant tumor growth retardation”. Besides, in the data set on NCI-N87 xenograft (setting [4]), the “Decrease in proliferation marker Ki67 (IHC)” value is 4.5 fold and the “Reduction of HER2 level in the tumor (IHC)” value is given as 1.8 fold.
On to `COc1ccc(C2CC(c3ccccc3O)=NN2C(C)=O)c2ccccc12` (stereo not drawn) [Compound 18], for which, in data set [3], the “Change of FP signal” value was “made no such changes”.
For TSSSSDELSWIIELLEK (also: FITC label, position not given here) [FITC-labeled ELF3_(129–145) peptide], the binding result in the data set with (His)6-MED23_(391–582) is “binds”.

B1: Cluc-MED23_(391-462) (domain or fragment)
chain: DFLPVMKLFDLLYPEKEYIPVPDINKPQSTHAFAMTCIWIHLNRKAQNDNSKLQIPIPHSLRLHHEFLQQSL
As for B1, the “fold change of luciferase activity vs control” value in the data set with Nluc-ELF3^WT was 6 fold.

B2: Cluc-MED23_(391-582)^WT (domain or fragment)
chain: T1 sequence (Q9ULK4 391-582)
On to B2, for which the “fold change of luciferase activity relative to control” value with Nluc-ELF3^WT turned out to be 5.2 fold.

B3: Cluc-MED23_(391-582)^K397A (domain or fragment)
chain: T1 sequence (Q9ULK4 391-582) with K7A
For the molecule B3, the “fold change of luciferase activity relative to control” value with Nluc-ELF3^WT is 4.8 fold.
